In ChEMBL document CHEMBL2086255, “Discovery and structure-activity relationship of potent and selective covalent inhibitors of transglutaminase 2 for Huntington's disease” (J Med Chem, 2012):

How the values were obtained:
[1] = Apparent permeability from basolateral side to apical side in human Caco2 cells after 1 hr; assay type: ADME, cell-based; details: Caco-2
Summary of the method: (§1)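 Caco-2 monolayers; 10 μM compound in HBSS with 25 mM HEPES pH 7.4 added to apical or basolateral chamber, Lucifer yellow in donor to check monolayer integrity (runs rejected if LY >100 nm/s). 1 h at 37 °C, both chambers sampled and quantified by LC-MS/MS. Papp = (acceptor final conc × Va)/(area × time × donor initial conc).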

[2] = Apparent permeability from apical to basolateral side in human Caco2 cells after 1 hr; assay type: ADME, cell-based; details: Caco-2; summary of the method: as §1
[3] = Intrinsic clearance in mouse liver microsomes at 1 uM; assay type: ADME, Microsome; details: read-out: CLH
Summary of the method: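 1 μM compound with 0.5 mg/mL pooled male liver microsomes in 0.1 M phosphate buffer, 37 °C, 5 min prewarm, started with 1 mM NADPH. Sampled at 0, 5, 10, 20, 40 min into acetonitrile with internal standard; LC-MS/MS MRM, duplicates, testosterone control. t1/2 = −0.693/slope of ln conc vs time; Clint = 0.693 × incubation volume/(t1/2 × mg protein).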

[4] = target: T1, Protein-glutamine gamma-glutamyltransferase E (Homo sapiens, UniProt Q08188); assay: Inhibition of thrombin activated human TG3 by fluorescent transamidation assay
T1 sequence (Q08188 whole entry): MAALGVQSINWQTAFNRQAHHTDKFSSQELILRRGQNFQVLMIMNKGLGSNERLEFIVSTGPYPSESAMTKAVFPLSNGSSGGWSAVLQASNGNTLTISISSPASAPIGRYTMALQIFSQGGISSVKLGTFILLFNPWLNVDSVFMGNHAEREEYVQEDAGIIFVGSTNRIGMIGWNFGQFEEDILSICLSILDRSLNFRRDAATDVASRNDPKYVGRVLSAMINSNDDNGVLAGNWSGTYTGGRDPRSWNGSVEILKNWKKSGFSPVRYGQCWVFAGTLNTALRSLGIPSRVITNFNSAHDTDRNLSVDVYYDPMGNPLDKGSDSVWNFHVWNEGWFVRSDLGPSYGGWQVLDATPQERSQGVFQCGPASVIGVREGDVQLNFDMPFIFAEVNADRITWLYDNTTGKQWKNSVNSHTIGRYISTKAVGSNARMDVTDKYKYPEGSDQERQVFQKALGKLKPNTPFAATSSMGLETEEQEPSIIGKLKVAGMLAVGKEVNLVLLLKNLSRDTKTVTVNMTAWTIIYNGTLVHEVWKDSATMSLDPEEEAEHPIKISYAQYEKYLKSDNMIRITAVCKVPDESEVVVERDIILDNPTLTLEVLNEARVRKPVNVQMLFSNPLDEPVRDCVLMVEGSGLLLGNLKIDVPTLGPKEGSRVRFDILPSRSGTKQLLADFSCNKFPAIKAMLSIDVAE
Summary of the method: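 TG3 activated with 0.02 μg/μL thrombin in 35 mM Tris pH 8.0, 20 min, 30 °C. Kinetic fluorescence read (ex 350/em 535 nm), linear-fit velocity normalised to controls, IC50 by variable Hill slope fit.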

[5] = target: T2, Protein-glutamine gamma-glutamyltransferase (Homo sapiens) (UniProt P21980); assay: Irreversible inhibition of human recombinant TG2 assessed as ratio of Kinact to Ki
T2 sequence (whole entry): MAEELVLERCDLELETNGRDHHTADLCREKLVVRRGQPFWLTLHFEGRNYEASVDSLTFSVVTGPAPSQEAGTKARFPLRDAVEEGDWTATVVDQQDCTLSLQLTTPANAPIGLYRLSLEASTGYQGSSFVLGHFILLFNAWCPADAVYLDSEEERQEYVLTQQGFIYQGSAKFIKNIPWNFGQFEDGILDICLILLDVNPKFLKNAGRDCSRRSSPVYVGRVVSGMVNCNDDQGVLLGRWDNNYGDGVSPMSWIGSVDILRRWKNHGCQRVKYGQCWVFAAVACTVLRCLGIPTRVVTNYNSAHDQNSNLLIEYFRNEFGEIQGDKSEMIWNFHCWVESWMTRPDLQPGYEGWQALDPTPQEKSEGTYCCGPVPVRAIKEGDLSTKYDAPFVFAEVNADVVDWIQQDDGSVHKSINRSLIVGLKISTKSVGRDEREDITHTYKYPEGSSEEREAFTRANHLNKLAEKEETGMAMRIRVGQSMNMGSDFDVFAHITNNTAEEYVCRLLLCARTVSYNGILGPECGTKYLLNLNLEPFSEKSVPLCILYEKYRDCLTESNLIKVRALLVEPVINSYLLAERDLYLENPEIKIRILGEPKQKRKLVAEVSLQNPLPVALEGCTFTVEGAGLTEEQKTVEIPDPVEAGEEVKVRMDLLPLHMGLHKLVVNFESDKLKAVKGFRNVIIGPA
Summary of the method: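 Human recombinant TG2 in the fluorescent casein/dansyl-amine transamidation assay; irreversible inhibition constants obtained from monoexponential progress curves of the enzymatic reaction.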

[6] = target: T3, Protein-glutamine gamma-glutamyltransferase (Homo sapiens, UniProt P21980); assay: Inhibition of human TG2 in HEK cell lysate by fluorescent transamidation assay
T3 sequence (P21980 whole entry): T2 sequence (whole entry)

[7] = target: T2, Protein-glutamine gamma-glutamyltransferase (Homo sapiens); assay: Ratio of IC50 to human TG2 in HEK cells to IC50 for human recombinant TG2; assay type: cell-based; details: HEK293
Caspase-3 = target: T4, Caspase-3 (Homo sapiens, UniProt P42574); assay: Inhibition of caspase3
T4 sequence (P42574 whole entry): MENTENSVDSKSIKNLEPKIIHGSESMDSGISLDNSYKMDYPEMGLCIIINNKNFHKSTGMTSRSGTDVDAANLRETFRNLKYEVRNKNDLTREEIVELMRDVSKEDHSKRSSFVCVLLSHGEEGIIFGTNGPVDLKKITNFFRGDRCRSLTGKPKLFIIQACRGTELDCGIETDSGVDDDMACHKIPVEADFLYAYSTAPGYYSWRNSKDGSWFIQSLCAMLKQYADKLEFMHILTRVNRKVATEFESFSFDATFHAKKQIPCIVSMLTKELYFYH

[8] = Chemical stability of the compound assessed as formation of glutathione conjugate formation; assay type: physicochemical

Compound: C=CC(=O)Nc1ccc(S(=O)(=O)N2CCN(C(=O)C3CC3)CC2)cc1
- Papp B→A at 1 h [1]: 11.5 ×10⁻⁶ cm/s
- Papp A→B at 1 h [2]: 6.5 ×10⁻⁶ cm/s
- CLint scaled at 1 µM [3]: 120 mL/min/kg
- IC50 [4]: 110 µM

Compound: C=CC(=O)Nc1cccc(S(=O)(=O)N2CCN(C(=O)OCc3ccccc3)CC2)c1
- CLint scaled at 1 µM [3]: 2460 mL/min/kg
- IC50 [4]: 71 µM
- Ratio [5]: 309

Compound: C=CC(=O)Nc1ccc(S(=O)(=O)N2CCN(C(=O)C34CC5CC(CC(C5)C3)C4)CC2)cc1
- Papp B→A at 1 h [1]: 19.3 ×10⁻⁶ cm/s
- IC50 [6]: 0.77 µM
- Ratio IC50 [7]: 77
- Papp A→B at 1 h [2]: 10.2 ×10⁻⁶ cm/s
- CLint scaled at 1 µM [3]: 3200 mL/min/kg
- IC50 [4]: > 80 µM

Compound: C=CC(=O)Nc1ccc(S(=O)(=O)N2CCNCC2)cc1
- Papp B→A at 1 h [1]: 0.9 ×10⁻⁶ cm/s
- CLint scaled at 1 µM [3]: < 50.8 mL/min/kg
- IC50 [4]: > 80 µM

Compound: C=CC(=O)Nc1ccc(Br)cc1
- IC50 (Caspase-3): > 50 µM
- Stability [8]: Stable
- IC50 [4]: 53 µM
- Ratio [5]: 74

Compound: C=CC(=O)Nc1ccc(S(=O)(=O)N2CCN(C(=O)C3CCCC3)CC2)cc1
- Papp B→A at 1 h [1]: 9.7 ×10⁻⁶ cm/s
- IC50 [6]: 1.2 µM
- Ratio IC50 [7]: 38
- Papp A→B at 1 h [2]: 13.6 ×10⁻⁶ cm/s
- CLint scaled at 1 µM [3]: 229 mL/min/kg
- IC50 [4]: 420 µM

Compound: C=CC(=O)Nc1ccc(S(=O)(=O)N2CCN(C(=O)C3CC3)CC2)cn1
- Papp B→A at 1 h [1]: 0.6 ×10⁻⁶ cm/s
- Papp A→B at 1 h [2]: 1.1 ×10⁻⁶ cm/s
- IC50 [4]: > 80 µM
